Series [1] is described as follows: Thermodynamic solubility of the compound at pH 6.5 after 24 hrs by shake flask method using LC-MS analysis. The format is physicochemical. To be noted: buffer, read-out: Therm_solubility. An outline of the steps: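 1 mg solid shaken in 250 µL 50 mM phosphate buffer, pH 6.5: sonicated 15 min, shaken at 600 rpm and 25 °C for 2 h, then left 24 h. pH measured, then filtered by centrifugation. Filtrate diluted and quantified by LC-MS against a six-point calibration from 0.1 to 10 µg/mL.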

Series [2] can be described thus: Permeability of the compound assessed as membrane retention at pH 5 to 7.4 after 16 hrs by PAMPA assay. The format is ADME. To be noted: pH 5, 16 h. An outline of the steps:
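PAMPA sandwich: donor wells with compound solution, acceptor filter impregnated with GIT-0 lipid and filled with acceptor sink buffer. Incubated undisturbed for 16 h. Donor and acceptor samples quantified by UV spectroscopy and LC-MS; log Pe and membrane retention calculated from these.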
Background: PAMPA measures passive passage across an artificial lipid membrane.

Series [3] addresses Type 1 fimbrin D-mannose specific adhesin (Escherichia coli K-12) (UniProt P08191). Kind of series: Ratio of compound IC50 to n-heptyl alpha-D-mannopyranoside IC50 for Escherichia coli recombinant C-terminal 6His-tagged FimH-CRD with a C-terminal thrombin cleavage site expressed in Escherichia coli HM125 assessed as inhibition of streptavidin-horseradish peroxidase conjugated TM-PAA polymer binding after 3 hrs by spectrophotometry. The procedure, abridged:
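FimH-CRD-Th-6His from E. coli HM125, purified on Ni-NTA, coated at 10 µg/mL in assay buffer (20 mM HEPES, 150 mM NaCl, 1 mM CaCl2, pH 7.4) overnight at 4 °C. Wells blocked with 3% BSA for 2 h at 4 °C. Four-fold serial dilutions of compound in buffer with 5% DMSO were added with streptavidin-peroxidase-coupled TM-PAA polymer (0.5 µg/mL). Plates were incubated 3 h at 25 °C, 350 rpm. ABTS was developed 4 min, stopped with 2% oxalic acid, and read at 415 nm. Each compound was run in duplicate and repeated at least twice. IC50 is the concentration that halves maximal specific TM-PAA binding. rIC50 is compound IC50 divided by the IC50 of n-heptyl α-D-mannopyranoside run on the same plate.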

Series [4] is described as follows: Octanol-phosphate buffer distribution coefficient, log D of the compound at pH 7.4 after 2 hrs by shake flask method using LC-MS analysis. The format is physicochemical. The procedure, abridged:
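Miniaturized shake flask. Phosphate buffer (0.1 M, pH 7.4) and 1-octanol mutually saturated. Analyte at 1 µM in buffer, overlaid with octanol at two volume ratios chosen by ALOGPS-predicted logP, three determinations per ratio.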

A further series deals with Escherichia coli. Briefly: Ratio of compound IC50 to n-heptyl alpha-D-mannopyranoside IC50 for Escherichia coli […] FimH assessed as disaggregation of microorganism from guinea pig erythrocytes measured for 1400 secs by aggregometry.
Series [5] in a line: Antagonist activity at Escherichia coli […] FimH assessed as disaggregation of microorganism from guinea pig erythrocytes measured for 1400 secs by aggregometry. In kind it is functional. To be noted: read-out: IC50. The procedure, abridged:
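E. coli UTI89 and guinea pig erythrocytes (separated on Histopaque), each adjusted to OD600 of 4 (1.9 × 10⁸ CFU/mL and 2.2 × 10⁶ cells/mL). Aggregation read as optical density at 740 nm, 37 °C, stirring at 1000 rpm. Instrument calibrated with protein-poor plasma in PBS as 100% and protein-rich plasma with erythrocytes as 0%. Triplicates; IC50 from area under the disaggregation curve.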

The target in series [6] is Type 1 fimbrin D-mannose specific adhesin (Escherichia coli K-12, UniProt P08191). Briefly: Antagonist activity at Escherichia coli recombinant C-terminal 6His-tagged FimH-CRD with a C-terminal thrombin cleavage site expressed in Escherichia coli HM125 assessed as inhibition of streptavidin-horseradish peroxidase conjugated TM-PAA polymer binding after 3 hrs by spectrophotometry. An outline of the steps:
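Plates coated overnight at 4 °C with 10 µg/mL FimH-CRD-Th-6His in 20 mM HEPES, 150 mM NaCl, 1 mM CaCl2, pH 7.4, then blocked with 3% BSA for 2 h at 4 °C. Fourfold serial dilutions in buffer with 5% DMSO plus 0.5 µg/mL streptavidin-peroxidase TM-PAA polymer, 3 h at 25 °C. ABTS for 4 min, stopped with oxalic acid, OD 415 nm. Duplicates, repeated at least twice; n-heptyl α-D-mannoside on each plate; IC50 from curve fit.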

Molecules are shown by their SMILES. Values after ≈ are worked out from the molar mass of the structure shown. Where only a bound is given, the exact number is not on record here.

Sequence of Type 1 fimbrin D-mannose specific adhesin (P08191 whole entry): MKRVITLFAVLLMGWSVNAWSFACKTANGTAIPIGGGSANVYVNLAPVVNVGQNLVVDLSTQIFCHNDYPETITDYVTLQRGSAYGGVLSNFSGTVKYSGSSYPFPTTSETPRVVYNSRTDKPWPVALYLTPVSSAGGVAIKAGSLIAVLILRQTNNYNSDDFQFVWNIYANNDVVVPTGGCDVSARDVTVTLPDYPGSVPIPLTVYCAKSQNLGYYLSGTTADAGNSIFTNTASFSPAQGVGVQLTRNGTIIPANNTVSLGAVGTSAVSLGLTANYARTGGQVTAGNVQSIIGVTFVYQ
Sequence of Type 1 fimbrin D-mannose specific adhesin (Escherichia coli K-12) (P08191 whole entry): as above

In the case of `OC[C@H]1O[C@H](n2cc(-c3ccc(C(F)(F)F)cc3)nn2)[C@@H](O)[C@@H](O)[C@@H]1O`, the solubility thermodynamic at 24 h in series [1] was 159 µg/mL (≈ 424 µM). Besides, the R% in series [2] is on record as 17.2%. In addition, the Ratio IC50 in series [3] was 2.2; in the series on Escherichia coli, 3.2. In series [4], this compound returned a logD at 2 h of 1.45. For the same compound, the IC50 in series [5] was 249 µM; in series [6], 0.144 µM.

In the case of `Nc1ccc(-n2cc(CO[C@H]3O[C@H](CO)[C@@H](O)[C@H](O)[C@@H]3O)nn2)cc1`, the solubility thermodynamic at 24 h in series [1] was above 2000 µg/mL. The R% in series [2] amounted to 4%. Further, the figures for the Ratio IC50 (in series [3]; in the series with Escherichia coli) were 6.4 and 3.9, respectively. This compound also came in with a logD at 2 h in series [4] of 0.2. For the same compound, the results for the IC50 in series [5] and in series [6] were 299 µM and 0.42 µM, respectively.

As for `OC[C@H]1O[C@H](OCCc2cn(-c3ccc(F)cc3)nn2)[C@@H](O)[C@@H](O)[C@@H]1O`, the solubility thermodynamic at 24 h in series [1] is above 3000 µg/mL. In addition, the R% in series [2] is listed as 4%. The Ratio IC50 in series [3] stood at 3; in the series on Escherichia coli, 2.8. In series [4], this compound came in with a logD at 2 h of -0.21. Also, the IC50 in series [5] is 216 µM; in series [6] it was 0.196 µM.

Turning to `OC[C@H]1O[C@H](OCCc2cn(-c3ccncc3)nn2)[C@@H](O)[C@@H](O)[C@@H]1O`, the solubility thermodynamic at 24 h in series [1] is above 3000 µg/mL. For the same compound, the R% in series [2] is 4.3%. Also, the Ratio IC50 in series [3] was found to be 2.3; in the series on Escherichia coli it was 3.6. Moreover, the logD at 2 h in series [4] is below -1.5. Further, the IC50 in series [5] came to 277 µM; in series [6] it was 0.153 µM.

Take `Cc1ccc(-c2cn([C@H]3O[C@H](CO)[C@@H](O)[C@H](O)[C@@H]3O)nn2)cc1`: the solubility thermodynamic at 24 h in series [1] turned out to be 445 µg/mL (≈ 1380 µM). The R% in series [2] was determined as 11.5%. The Ratio IC50 in series [3] amounted to 3.8; in the series on Escherichia coli it was 3.7. The logD at 2 h in series [4] was 0.91. Further, the IC50 turned out to be 289 µM in series [5] and 0.248 µM in series [6].

What is called logD is the decadic logarithm of the distribution of all forms, ionised or not, between an organic phase and buffer at a given pH. A lower logD goes with lower lipophilicity. As usually defined, the IC50 is the concentration that gives 50% inhibition.
